PubChem BioAssay AID504674 (Southern Research Specialized Biocontainment Screening …, 2011)
Active and inactive are the calls of the source.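 The calls were made as follows: active = cell viability under 70% at any tested concentration, a measure not printed in our tables; inactive = the rest.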

Test system: HEp-2 viability, ATP luminescence (CellTiter-Glo)
Test: cytotoxicity in uninfected HEp-2 cells, dose response, cytotoxicity control for RSV inhibitor project, cell-based, CellTiter-Glo, synthesized compounds, set 7 (AID 504674)
How it was run: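 Material – HEp-2 cells · Quantity – 10,595 cells/well · Medium – DMEM/F12 · Compound dosing – 8-point twofold dilution series, 50 to 0.39 µM, 0.5% DMSO · Timing – compound exposure of 6 days at 37 °C, 5% CO2 · Measured by – CellTiter-Glo luminescence · Control set – cell-only wells as reference · Replicates – each concentration tested in triplicate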

| SMILES | CC50 |
| --- | --- |
| Cc1ccc(Cn2c(=O)n(Cc3ccc(C(=O)N4CCOCC4)cc3)c(=O)c3ccccc32)cc1 | 16.6 µM |
| Cc1ccc(CNC(=O)C2CCN(S(=O)(=O)c3cccc4nonc34)CC2)c(C)c1 | > 50 µM (inactive) |
| Cc1ccc(Cn2c(=O)n(Cc3ccc(C(=O)N4CCCC4)cc3)c(=O)c3ccccc32)cc1 | 4.6 µM |
| O=C(NCc1cccc(Cl)c1)C1CCN(S(=O)(=O)c2cccc3nonc23)CC1 | > 50 µM (inactive) |
| Cc1ccc(NC(=O)[C@@H]2CCCN2S(=O)(=O)c2cccc3nonc23)c(C)c1 | > 50 µM (inactive) |
| COCCCNC(=O)c1ccc(Cn2c(=O)c3ccc(OC)cc3n(Cc3ccc(C)cc3)c2=O)cc1 | 11.7 µM |
| Cc1ccc(Cn2c(=O)n(Cc3ccc(C(=O)N4CCCCC4)cc3)c(=O)c3ccccc32)cc1 | 5.12 µM |
| COc1ccc(C)c(NC(=O)[C@@H]2CCCN2S(=O)(=O)c2cccc3cccnc23)c1 | > 50 µM (inactive) |
| COc1ccccc1NC(=O)[C@@H]1CCCN1S(=O)(=O)c1cccc2nonc12 | > 50 µM (inactive) |
| Cc1ccc(Cl)cc1NC(=O)[C@@H]1CCCN1S(=O)(=O)c1cccc2cccnc12 | 13 µM |
| Cc1ccc(Cn2c(=O)n(Cc3ccc(C(=O)NC4CCCCC4)cc3)c(=O)c3ccccc32)cc1 | > 50 µM (inactive) |
| O=C(NCc1ccc(Cl)cc1)C1CCN(S(=O)(=O)c2cccc3nonc23)CC1 | > 50 µM (inactive) |
| COCCCNC(=O)c1ccc(Cn2c(=O)c3ccc(C)cc3n(Cc3ccc(C)cc3)c2=O)cc1 | > 50 µM (inactive) |
| COCCCNC(=O)c1ccc(Cn2c(=O)c3ccc(C(F)(F)F)cc3n(Cc3ccc(C)cc3)c2=O)cc1 | > 50 µM (inactive) |
| Cc1ccc(Cn2c(=O)n(Cc3ccc(C(=O)N(C)C)cc3)c(=O)c3ccccc32)cc1 | 11 µM |
| COCCNC(=O)c1ccc(Cn2c(=O)c3ccccc3n(Cc3ccc(C)cc3)c2=O)cc1 | > 50 µM (inactive) |
